From PubChem BioAssay
Activity calls are given as the source filed them.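 How the source made its calls, unless noted: active means viability at or below 10% of carrier control in both of two separate runs; inconclusive means viability at or below 10% in only one of the two runs; inactive means the rest.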

Tests used:
[1] = Her2 expression decrease, cell viability multiplex – SKBR3 breast tumor cells, AlphaScreen, ATP viability, primary screen (AID 461;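 active means Her2 level under about 52% in both replicate screens, with viability over 70% of control, limit read from the data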;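 on Her2 level: lower value means less Her2 protein in the cells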;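 on viability: percent of carrier control wells set as 100% viability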); details: SKBR3 Her2 protein level, 18-24 h, measured here: SKBR3 viability, ATP luminescence, at 10 µM
[2] = target: Receptor tyrosine-protein kinase erbB-2 (Homo sapiens) (UniProt P04626); experiment: as above; details: 18-24 h, at 10 µM, stronger effect = lower value
Receptor tyrosine-protein kinase erbB-2 (Homo sapiens), sequence (P04626 whole entry, looked up): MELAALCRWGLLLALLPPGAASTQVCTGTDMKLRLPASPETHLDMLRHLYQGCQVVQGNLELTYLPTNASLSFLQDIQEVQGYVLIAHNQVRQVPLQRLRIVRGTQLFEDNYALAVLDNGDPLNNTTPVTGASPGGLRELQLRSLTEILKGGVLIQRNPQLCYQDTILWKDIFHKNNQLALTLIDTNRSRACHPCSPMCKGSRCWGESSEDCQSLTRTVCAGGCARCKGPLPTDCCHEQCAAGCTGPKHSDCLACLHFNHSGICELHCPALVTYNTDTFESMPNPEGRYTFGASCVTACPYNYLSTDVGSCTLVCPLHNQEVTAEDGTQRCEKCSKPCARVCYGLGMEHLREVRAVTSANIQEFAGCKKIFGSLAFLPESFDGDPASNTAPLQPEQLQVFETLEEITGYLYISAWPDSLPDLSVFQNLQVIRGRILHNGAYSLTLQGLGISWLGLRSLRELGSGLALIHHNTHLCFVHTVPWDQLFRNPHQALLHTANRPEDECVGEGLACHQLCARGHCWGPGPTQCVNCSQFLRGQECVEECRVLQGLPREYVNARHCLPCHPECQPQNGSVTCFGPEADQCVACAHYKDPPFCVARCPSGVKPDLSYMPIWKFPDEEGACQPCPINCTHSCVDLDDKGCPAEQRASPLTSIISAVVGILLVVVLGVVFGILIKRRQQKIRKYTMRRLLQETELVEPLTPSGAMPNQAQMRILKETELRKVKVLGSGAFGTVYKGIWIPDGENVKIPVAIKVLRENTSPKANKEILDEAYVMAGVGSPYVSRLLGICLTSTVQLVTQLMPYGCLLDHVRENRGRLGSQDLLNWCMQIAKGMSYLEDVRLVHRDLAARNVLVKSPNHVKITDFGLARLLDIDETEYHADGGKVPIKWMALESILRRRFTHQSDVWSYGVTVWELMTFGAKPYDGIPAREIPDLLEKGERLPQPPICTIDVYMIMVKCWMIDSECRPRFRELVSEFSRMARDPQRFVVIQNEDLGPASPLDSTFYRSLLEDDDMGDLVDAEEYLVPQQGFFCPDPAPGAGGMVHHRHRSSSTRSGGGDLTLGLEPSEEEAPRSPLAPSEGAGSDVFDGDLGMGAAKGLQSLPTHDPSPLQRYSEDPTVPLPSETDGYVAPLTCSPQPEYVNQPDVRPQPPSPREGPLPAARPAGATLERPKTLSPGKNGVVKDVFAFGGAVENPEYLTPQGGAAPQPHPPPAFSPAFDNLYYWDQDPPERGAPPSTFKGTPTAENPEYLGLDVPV

[3] = reduced viability of SK-BR-3 breast cancer cells – cell-based, 24 h, human, pilot screen (AID 572); details: SK-BR-3 viability, CellTiter-Glo luminescence, at 10 µM, stronger effect = lower value;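 further: compound exposure lasted between 18 and 24 h rather than exactly 24 h; 100% = carrier-treated control wells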
[4] = HUVEC growth inhibition – cell-based, human, primary screen (AID 575;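 active means viability at or below 30% in both replicate assays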;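 further: 100% = median of untreated cell wells with 0.1% DMSO on each plate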); details: HUVEC proliferation, CellTiter-Glo luminescence, 72 h; at 10 µM; stronger effect = lower value
In short: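 Test system: primary human umbilical vein endothelial cells; medium: endothelial basal medium with 2% FBS plus growth supplements; dosing: 10 µM compound only; times: 72 h treatment at 37 °C; signal: CTG luminescence; read-out: % viability relative to median vehicle-well signal on each plate; control set: vehicle and MePR control wells; plate: 384-well, collagen-coated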

[5] = H69AR cell proliferation blockers – human, duplicate replicates, primary screen (AID 580;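 active means viability at or under a set limit in both replicates, limit being median viability minus 3 SD, cut at about 48% in these data, passing the limit was not always enough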;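 further: 100% = mean luminescence of untreated wells and 0% = no signal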); details: H69AR lung tumor cells viability, ATP luminescence, 72 h; at 10 µM; stronger effect = lower value
[6] = MRP1 drug-resistance reversers in H69AR cells – cell-based, doxorubicin co-treatment, pilot screen (AID 601;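 active means viability loss from added drug above about 55%, and viability with drug at most 40%, in both replicates, limit read from the data, passing the limit was not always enough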); details: CellTiter-Glo, 72 h, at 10 µM; for differential viability (reversal): stronger effect = higher value
[7] = yeast transport mutant growth inhibition pilot in 384-well plates, post-Golgi transport modulator project (AID 636; in the data active means inhibition above about 31%); details: absorbance 615 nm, about 18 h, stronger effect = higher value
[8] = growth suppression of yeast trafficking mutant, preliminary HTS, modulators of trafficking downstream of Golgi apparatus project, 1536-format plate, OD 615 nm (AID 637; in the data active means inhibition above about 30%); details: yeast transport mutant growth, absorbance 615 nm, 18 h; stronger effect = higher value
[9] = H69AR cells + 2 uM doxorubicin, measured here: viability with 2 uM doxorubicin, stronger effect = lower value
[10] = H69AR cells, compound alone cytotoxicity

| Structure (SMILES) | viability [1] [%] | Her2 level [2] | viability [3] | viability [4] | viability [5] | differential viability (reversal) ([6]; H69AR cells + 2 uM doxorubicin) | viability [6, 9] [%] | viability [6, 10] [%] | inhibition [7] | inhibition [8] |
| --- | --- | --- | --- | --- | --- | --- | --- | --- | --- | --- |
| CC(C(=O)Nc1ccccc1-c1ccccc1)N1CCOCC1 (stereo not given) | 108 | 97.5% (inactive) | 108% (inactive) | 104% (inactive) | 96.1% (inactive) | -1.07% (inactive) | 97.1 | 96.1 | -10.6% (inactive) | -4.13% (inactive) |
| O=C(O)c1cc2c(s1)CCCC2 | 88.5 | 93% (inactive) | 88.5% (inactive) | 104% (inactive) | 89.9% (inactive) | -1.15% (inactive) | 91.1 | 89.9 | -1.03% (inactive) | -7.83% (inactive) |
| O=C(NC1CCCC1)c1ccc2nc[nH]c2c1 | 93.5 | 94.5% (inactive) | 93.5% (inactive) | 103% (inactive) | 91.2% (inactive) | 9.56% (inactive) | 81.7 | 91.2 | -6.23% (inactive) | -0.79% (inactive) |
| CCCSc1nc2c(c(=O)[nH]c(=O)n2C)n1CCc1ccccc1 | 89.5 | 92% (inactive) | 89.5% (inactive) | 83.8% (inactive) | 86.8% (inactive) | -9.79% (inactive) | 96.6 | 86.8 | -7.47% (inactive) | 7.42% (inactive) |
| Cc1cc(C)n(-c2nc3ccccc3c(=O)n2OCCOc2ccccc2)n1 | 78 | 93% (inactive) | 78% (inactive) | 97.2% (inactive) | 89.6% (inactive) | 10.3% (inactive) | 79.3 | 89.6 | -0.13% (inactive) | -6.07% (inactive) |
| COc1cc(=O)[nH]c(SCc2c(F)c(F)c(F)c(F)c2F)n1 | 95 | 95.5% (inactive) | 95% (inactive) | 94% (inactive) | 91.5% (inactive) | -1.69% (inactive) | 93.2 | 91.5 | -5.6% (inactive) | -10% (inactive) |
| CCOC(=O)c1cc(C)sc1N1C(=O)C2C3C=CC(C3)C2C1=O (stereo not given) | 132 | 94.5% (inactive) | 132% (inactive) | 109% (inactive) | 98.7% (inactive) | 5.84% (inactive) | 92.8 | 98.7 | -7.67% (inactive) | -0.95% (inactive) |
| COc1ccc(CCNC(=O)COc2ccc(S(=O)(=O)N3CCOCC3)cc2)cc1 | 98 | 87% (inactive) | 98% (inactive) | 102% (inactive) | 95.1% (inactive) | 6.25% (inactive) | 88.9 | 95.1 | -6.76% (inactive) | 0% (inactive) |
| Cc1cccc2cc(CN(CCN3CCCC3)C(=O)NC3CCCCC3)c(=O)[nH]c12 | 83 | 78.5% (inactive) | 83% (inactive) | 76.5% (inactive) | 91% (inactive) | -1.06% (inactive) | 92 | 91 | -6.08% (inactive) | -0.16% (inactive) |
| CCOC(=O)N1CCN(C(=O)C2c3cc(OC)c(OC)cc3C(=O)N3CCc4ccccc4C23)CC1 (stereo not given) | 116 | 97% (inactive) | 116% (inactive) | 102% (inactive) | 95.7% (inactive) | -0.775% (inactive) | 96.4 | 95.7 | -6.4% (inactive) | 0.49% (inactive) |
| CC1CCN(CC(O)COC2CCC(C(C)(C)C)CC2)CC1 (stereo not given) | 82 | 76% (inactive) | 82% (inactive) | 73.8% (inactive) | 74.5% (inactive) | 3.15% (inactive) | 71.4 | 74.5 | 97.8% (active) | 84.4% (active) |
| O=C(Nc1ccccc1)N(O)c1ccc(Cl)cc1 | 93 | 79% (inactive) | 93% (inactive) | 88.5% (inactive) | 89.7% (inactive) | 11.8% (inactive) | 77.9 | 89.7 | -2.11% (inactive) | -4.5% (inactive) |
| O=C(CSc1nc2ccccc2c(=O)n1CCC(=O)N1CCCCC1)NCc1ccccc1 | 102 | 80% (inactive) | 102% (inactive) | 99.5% (inactive) | 81.8% (inactive) | -13.3% (inactive) | 95.1 | 81.8 | -1.84% (inactive) | -2.86% (inactive) |
| Nc1nnnn1/N=C/c1ccccn1 | 69 | 108% (inactive) | 69% (inactive) | 114% (inactive) | 97.2% (inactive) | 11% (inactive) | 86.2 | 97.2 | -4.73% (inactive) | 24% (inactive) |
| Cc1ccc(-n2ncc(C(=O)N3CCc4ccccc4C3)c2NC(=O)c2ccco2)cc1C | 94 | 92% (inactive) | 94% (inactive) | 83.6% (inactive) | 86.1% (inactive) | -3.83% (inactive) | 89.9 | 86.1 | -0.13% (inactive) | -3.44% (inactive) |
| O=C(CSc1nnc(COc2ccc(Cl)cc2)o1)N1CCN(c2ccccc2)CC1 | 100 | 83% (inactive) | 100% (inactive) | 57% (inactive) | 90.2% (inactive) | -2.18% (inactive) | 92.4 | 90.2 | -3.2% (inactive) | 3.11% (inactive) |

| Structure (SMILES) | viability [1] [%] | Her2 level [2] | viability [3] | viability [4] | viability [5] | differential viability (reversal) ([6]; H69AR cells + 2 uM doxorubicin) | viability [6, 9] [%] | viability [6, 10] [%] | inhibition [7] | inhibition [8] |
| --- | --- | --- | --- | --- | --- | --- | --- | --- | --- | --- |
| O=C(NC1CCN(Cc2nnnn2CCc2ccccc2)CC1)c1ccccc1F | 81.5 | 96% (inactive) | 81.5% (inactive) | 85.4% (inactive) | 86.5% (inactive) | -11.7% (inactive) | 98.3 | 86.5 | 0.13% (inactive) | -0.5% (inactive) |
| COc1cc(Br)cc(CN2CCN(C/C=C/c3ccccc3)CC2)c1O | 81 | 93.5% (inactive) | 81% (inactive) | 79.5% (inactive) | 93.2% (inactive) | 7.21% (inactive) | 86 | 93.2 | 0.93% (inactive) | 11.3% (inactive) |
| CCN(CC)CCN1C(=O)C(=O)/C(=C(/O)c2c(C)[nH]c(C(=O)OC)c2C)C1c1ccccc1OC (stereo not given) | 104 | 117% (inactive) | 104% (inactive) | 84.6% (inactive) | 68.3% (inactive) | -21.3% (inactive) | 89.5 | 68.3 | -0.26% (inactive) | -4.5% (inactive) |
| CN1/C(=C\C(=O)C(F)F)C(C)(C)c2ccccc21 | 90 | 100% (inactive) | 90% (inactive) | 99.5% (inactive) | 107% (inactive) | 19.5% (inactive) | 87.4 | 107 | -0.53% (inactive) | 1.77% (inactive) |
| CCOC(=O)NC1(NCc2ccccc2)Oc2ccccc2O1 | 92.5 | 101% (inactive) | 92.5% (inactive) | 58.5% (inactive) | 36.8% (active) | -25% (inactive) | 61.7 | 36.8 | 6.23% (inactive) | -8.69% (inactive) |
| c1ccc2nc(-c3nc4ccccc4[nH]3)ccc2c1 | 104 | 74% (inactive) | 104% (inactive) | 55.2% (inactive) | 66.6% (inactive) | -3.97% (inactive) | 70.6 | 66.6 | 0% (inactive) | -1.64% (inactive) |
| c1ccc(-c2noc(C34CC5CC(CC(C5)C3)C4)n2)nc1 | 130 | 106% (inactive) | 130% (inactive) | 94.8% (inactive) | 83.4% (inactive) | 17.3% (inactive) | 66.2 | 83.4 | -4.87% (inactive) | 2.13% (inactive) |
| Cc1ccc(CSC2=NCCN2C(=O)C2CC2)cc1 | 100 | 88% (inactive) | 100% (inactive) | 83.3% (inactive) | 97% (inactive) | 10.7% (inactive) | 86.3 | 97 | -8.11% (inactive) | 8.57% (inactive) |
| O=S1(=O)N=C(Nc2nc3c(s2)CCCC3)c2ccccc21 | 82 | 112% (inactive) | 82% (inactive) | 85.4% (inactive) | 78.9% (inactive) | -3.82% (inactive) | 82.7 | 78.9 | 0.93% (inactive) | -7.62% (inactive) |
| COc1ccc2c(c1)Sc1ccccc1N2CCN(C)C | 88.5 | 86.5% (inactive) | 88.5% (inactive) | 59.1% (inactive) | 68.8% (inactive) | -3.43% (inactive) | 72.3 | 68.8 | -5.39% (inactive) | -6.29% (inactive) |
| CCCC(=O)Nc1ccc(NC(=O)C2CC2)cn1 | 108 | 112% (inactive) | 108% (inactive) | 105% (inactive) | 102% (inactive) | 6.95% (inactive) | 95.4 | 102 | -1.73% (inactive) | 5% (inactive) |
| CCOC(=O)N1CCN(C(=O)CCc2c(C)nc3c(c(C)nn3-c3ccc(C)c(C)c3)c2C)CC1 | 92 | 88.5% (inactive) | 92% (inactive) | 82% (inactive) | 86.2% (inactive) | 6.21% (inactive) | 80 | 86.2 | -1.71% (inactive) | -7.64% (inactive) |
| O=C(CSc1ncccn1)c1ccccc1Br | 120 | 93.5% (inactive) | 120% (inactive) | 116% (inactive) | 90.7% (inactive) | -4.21% (inactive) | 94.9 | 90.7 | -6.32% (inactive) | -1.64% (inactive) |
| CCN(CC)c1nc2nonc2nc1N(CC)CC | 101 | 92% (inactive) | 101% (inactive) | 110% (inactive) | 104% (inactive) | 4.4% (inactive) | 99.2 | 104 | -6.53% (inactive) | 3.17% (inactive) |
| O=C(Nc1cccnc1)c1ccc2c(c1)OCO2 | 119 | 121% (inactive) | 119% (inactive) | 99.6% (inactive) | 97.7% (inactive) | 13.8% (inactive) | 83.9 | 97.7 | -5.33% (inactive) | 9.84% (inactive) |
| Cc1ccc(C)c(NC(=O)CC(NCCCN2CCOCC2)C(=O)O)c1 (stereo not given) | 94 | 93.5% (inactive) | 94% (inactive) | 106% (inactive) | 88.3% (inactive) | -8.47% (inactive) | 96.8 | 88.3 | -0.78% (inactive) | 9.51% (inactive) |
